Test results taken from ChEMBL document CHEMBL1649157, “Intracellular activity of antibiotics against Staphylococcus aureus in a mouse peritonitis model” (Antimicrob Agents Chemother, 2009).
Activity calls are given as the source filed them. No cut-off for these calls is given here.

Assays:
[1] = tested on: Staphylococcus aureus; assay: Antibacterial activity against Staphylococcus aureus E19977 infected in NMRI mouse assessed as log reduction in intracellular bacterial cfu in peritoneum at 200 mg/kg, sc administered as single dose 2 hrs after infection measured between 4 to 19 hrs; assay type: functional, organism-based; set-up: dose 200 mg/kg
Outline: (§1)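 NMRI mice were infected i.p. and given one or three doses (every 8 h), starting 2 h post-inoculation, at 200 mg/kg or 60 mg/kg, four mice per group. Peritoneal washes were sampled over 19 h of treatment. Total, extracellular and intracellular CFU/ml (lysostaphin separation) were compared with the pretreatment level; mean ± range, n = 2. Untreated controls were sampled only at 6 h of infection.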

[2] = tested on: Staphylococcus aureus; assay: Antibacterial activity against Staphylococcus aureus E19977 infected in NMRI mouse assessed as log reduction in extracellular bacterial cfu in peritoneum at 60 mg/kg, sc administered as single dose 2 hrs after infection measured after 4 hrs; assay type: functional, organism-based; set-up: dose 60 mg/kg
Outline: (§2)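 NMRI mice were infected i.p. with S. aureus E19977 in 5% mucin. A single dose (60 mg/kg or 10 mg/kg) was given 1, 2 or 3 h after inoculation, four mice per group. Peritoneal wash was sampled after 4 h of treatment and separated into total, extracellular and intracellular counts by lysostaphin/centrifugation. Δlog10 CFU/ml was calculated against vehicle-treated mice infected for the same time (5, 6 or 7 h).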

[3] = tested on: Staphylococcus aureus; assay: Antibacterial activity against Staphylococcus aureus E19977 infected in NMRI mouse assessed as log reduction in bacterial cfu in peritoneum at 200 mg/kg, sc administered 2 hrs after infection measured after 4 hrs; assay type: functional, organism-based; set-up: dose 200 mg/kg
Outline: (§3)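 Dose–response in i.p.-infected NMRI mice (mucin adjuvant). Single doses of 200, 60, 30, 20 or 10 mg/kg were given 2 h after inoculation, with 4–16 mice per group. Peritoneal wash was sampled 4 h later and split by lysostaphin/centrifugation into total, extra- and intracellular counts, then expressed as Δlog10 CFU/ml against log dose. Vehicle controls were plotted as 0.3 mg/kg. Hill fit (variable slope); static dose interpolated.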

[4] = tested on: Staphylococcus aureus; assay: Antibacterial activity against Staphylococcus aureus E19977 infected in NMRI mouse assessed as log reduction in extracellular bacterial cfu in peritoneum at 200 mg/kg, sc administered 2 hrs after infection evry 8 hrs as three-dose regimen measured after 19 hrs; assay type: functional; settings: route subcutaneous
[5] = tested on: Staphylococcus aureus; assay: Antibacterial activity against Staphylococcus aureus E19977 infected in NMRI mouse assessed as log reduction in bacterial cfu in peritoneum at 60 mg/kg, sc administered as single dose 2 hrs after infection measured within 4 hrs; assay type: functional; settings: route subcutaneous
Outline: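 Female NMRI mice were infected i.p. with S. aureus E19977 (10^7.7 CFU/ml, 0.5 ml, 5% mucin). They were treated 2 h post-inoculation with a single 60 mg/kg dose and sampled after 4 h of treatment. Peritoneal-wash CFU were plated on blood agar. Δlog10 CFU/ml was calculated against vehicle-treated controls with the same infection duration.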

[6] = tested on: Staphylococcus aureus; assay: Antibacterial activity against Staphylococcus aureus E19977 infected in NMRI mouse assessed as log reduction in extracellular bacterial cfu in peritoneum at 10 to 200 mg/kg, sc administered 2 hrs after infection measured after 4 hrs; assay type: functional, organism-based; outline: as §3
[7] = tested on: Staphylococcus aureus; assay: Antibacterial activity against Staphylococcus aureus E19977 infected in NMRI mouse assessed as log reduction in bacterial cfu in peritoneum at 60 mg/kg, sc administered as single dose 1 hr after infection measured after 4 hrs; assay type: functional, organism-based; set-up: dose 60 mg/kg; outline: as §2
[8] = tested on: Staphylococcus aureus; assay: Antibacterial activity against Staphylococcus aureus E19977 infected in NMRI mouse assessed as log reduction in bacterial cfu in peritoneum at 200 mg/kg, sc administered 2 hrs after infection evry 8 hrs as three-dose regimen measured after 19 hrs; assay type: functional; settings: route subcutaneous
Outline: (§4)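 Female outbred NMRI mice (25 to 30 g) were infected i.p. with 0.5 ml of 10^7.7 CFU/ml S. aureus E19977 in 5% (wt/vol) mucin. The first dose was given 2 h after inoculation, either once or as three doses every 8 h, with four mice per group. Mice were euthanized 19 h after treatment onset and washed peritoneally with 2.0 ml saline. Total CFU were counted by duplicate spotting of 10-fold dilutions on 5% blood agar.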

[9] = tested on: Staphylococcus aureus; assay: Bactericidal activity against Staphylococcus aureus E19977 assessed as log reduction in cfu at 2 mg/liter upto 24 hrs by time-kill study; assay type: functional
Outline: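 Clinical bacteremia isolate (penicillin-resistant, methicillin-susceptible). Exponential-phase bacteria were placed in an in vitro kinetic model that simulates drug elimination without changing the inoculum. The starting drug level matched the human free peak serum concentration after a single dose, with simulated human elimination half-life. Samples were taken at 0, 2, 4, 6, 8, 12 and 24 h, with growth controls in each run.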

[10] = tested on: Staphylococcus aureus; assay: Antibacterial activity against Staphylococcus aureus E19977 infected in NMRI mouse assessed as log reduction in bacterial cfu in peritoneum at 60 mg/kg, sc administered as single dose 2 hrs after infection measured after 4 hrs; assay type: functional, organism-based; set-up: dose 60 mg/kg; outline: as §2
[11] = tested on: Staphylococcus aureus; assay: Antibacterial activity against Staphylococcus aureus E19977 infected in NMRI mouse assessed as log reduction in intracellular bacterial cfu in peritoneum at 60 mg/kg, sc administered as single dose 3 hrs after infection measured after 4 hrs; assay type: functional, organism-based; set-up: dose 60 mg/kg; outline: as §2
[12] = tested on: Staphylococcus aureus; assay: Bactericidal activity against Staphylococcus aureus E19977 assessed as log reduction in cfu at 2 mg/liter after 24 hrs by time-kill study; assay type: functional, organism-based
Outline: (§5)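 In vitro kinetic model simulating antibiotic elimination without inoculum change. Exponential-phase E19977 was added at a final 10^6.3 CFU/ml. Starting drug concentration matched the human free peak, with the human half-life simulated. Samples were plated on 5% blood agar at 0, 2, 4, 6, 8, 12 and 24 h, with growth controls in each run. Results are shown as mean and range, n = 2.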

[13] = tested on: Staphylococcus aureus; assay: Antibacterial activity against Staphylococcus aureus E19977 infected in NMRI mouse assessed as log reduction in bacterial cfu in peritoneum at 200 mg/kg, sc administered as single dose 2 hrs after infection measured between 4 to 19 hrs; assay type: functional; settings: route subcutaneous; outline: as §4
[14] = tested on: Staphylococcus aureus; assay: Antibacterial activity against Staphylococcus aureus E19977 infected in NMRI mouse assessed as log reduction in intracellular bacterial cfu in peritoneum at 200 mg/kg, sc administered 2 hrs after infection measured after 4 hrs; assay type: functional, organism-based; set-up: dose 200 mg/kg; outline: as §3
[15] = tested on: Staphylococcus aureus; assay: Antibacterial activity against Staphylococcus aureus E19977 infected in NMRI mouse assessed as log reduction in intracellular bacterial cfu in peritoneum at 60 mg/kg, sc administered as single dose 1 hr after infection measured after 4 hrs; assay type: functional, organism-based; set-up: dose 60 mg/kg; outline: as §2
[16] = Cmax in human at 1000 mg, po; assay type: ADME, organism-based; set-up: dose 1000 mg, route oral; settings: in vivo
[17] = tested on: Staphylococcus aureus; assay: Bactericidal activity against Staphylococcus aureus E19977 assessed as log reduction in cfu at 0.5 mg/liter after 24 hrs by time-kill study; assay type: functional, organism-based; outline: as §5
[18] = Half life in human at 1000 mg, po; assay type: ADME, organism-based; settings: in vivo
[19] = tested on: Staphylococcus aureus; assay: Antibacterial activity against Staphylococcus aureus E19977 infected in NMRI mouse assessed as log reduction in intracellular bacterial cfu in peritoneum at 200 mg/kg, sc administered 2 hrs after infection evry 8 hrs as three-dose regimen measured after 19 hrs; assay type: functional, organism-based; set-up: dose 200 mg/kg; outline: as §1
[20] = tested on: Staphylococcus aureus; assay: Bactericidal activity against Staphylococcus aureus E19977 assessed as log reduction in cfu at 20 mg/liter upto 24 hrs by time-kill study; assay type: functional
Outline: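 In vitro kinetic model: exponential-phase bacteria at a final 10^6.3 CFU/ml were exposed to a starting concentration set to the human free peak level. Elimination followed the simulated human half-life. Samples were taken at 0, 2, 4, 6, 8, 12 and 24 h and counted on 5% blood agar (detection limit 25 CFU/ml). Growth controls were included; n = 2.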

Which Activity [1] does the source give for `Cc1onc(-c2c(Cl)cccc2Cl)c1C(=O)N[C@@H]1C(=O)N2[C@@H]1SC(C)(C)[C@@H]2C(=O)O` [DICLOXACILLIN] here?
The Activity was “inactive”.

And the Activity [2]?
Its Activity is “inactive”.

And the Activity [3]?
The Activity was “Active”.

What about the FC [4] of the same compound?
Its FC is 2.

And the FC [5]?
The FC was less than 1.

And the Activity [6]?
The Activity was “Dose-dependent effect”.

What about the Activity [7] of the same compound?
Its Activity is “Active”.

And the FC [8]?
The FC was 2.

And the FC [9]?
Its FC is 2.

And the Activity [10]?
Its Activity is “inactive”.

And the Activity [11]?
The Activity was “inactive”.

What about the Activity [12] of the same compound?
The Activity was “inactive”.

And the FC [13]?
Its FC is less than 1.

And the Activity [14]?
Its Activity is “inactive”.

And the Activity [15]?
Its Activity is “Active”.

And the Cmax [16]?
Its Cmax is 30000 ng/mL.

And the Activity [17]?
Its Activity is “inactive”.

And the half-life [18]?
The half-life was 1 h.

What about the Activity [19] of the same compound?
Its Activity is “inactive”.

What about the FC [20] of the same compound?
Its FC is greater than 2.
